Assay results: ChEMBL document CHEMBL1156036, “A class of novel N-(3S-1,2,3,4-tetrahydroisoquinoline-3-carbonyl)-L-amino acid derivatives: their synthesis, anti-thrombotic activity evaluation, and 3D QSAR analysis” (Eur J Med Chem, 2009)
Square brackets hold non-standard residues; d marks the D form. Peptide text beside a SMILES is read from it. Tic = O=C(O)[C@@H]1Cc2ccccc2CN1

How the values were obtained:
Format in all cases: functional
[1] = Antiplatelet aggregatory activity in pig […] assessed as inhibition of ADP-induced platelet aggregation; conditions: Sus scrofa
Summary of the method: (§1)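 Pig blood spun 1000g 10 min for platelet-rich plasma, then 1500g 10 min for platelet-poor plasma; platelets adjusted to 2×10^8/ml with autologous PPP. Test agent in NS (final 100 to 0.001 μM) added to 0.5 ml plasma, then inducer in NS: PAF 0.1 μM, ADP 10 μM, AA 350 μM or thrombin 0.1 U/ml (final). Optical aggregometry, 37 °C, 5 min, six tubes.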

Rattus norvegicus [2] = assay: Antithrombotic activity in Wistar rat assessed as reduction of wet thrombus weight at 0.2 umol/kg, po after 15 mins
Summary of the method: (§2)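 Oral dosing of male Wistar rats at 5, 1 or 0.2 μmol/kg in NS, or NS (0.6 ml) alone. Pentobarbital sodium 80.0 mg/kg ip; 30 min later vessels exposed. Weighed 6-cm thread in heparin-filled (50 IU/ml in NS) polyethylene tube linking carotid artery to jugular vein; 15 min flow; wet thrombus weight recorded, n = 12.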

[3] = Antiplatelet aggregatory activity in pig […] assessed as inhibition of platelet-activating factor-induced platelet aggregation; conditions: Sus scrofa; summary of the method: as §1
[4] = Antiplatelet aggregatory activity in pig […] assessed as inhibition of thrombin-induced platelet aggregation; conditions: Sus scrofa; summary of the method: as §1
Rattus norvegicus [5] = species on record: Rattus norvegicus; assay: Ratio of compound antithrombotic potency to aspirin antithrombotic potency in Wistar rat assessed as reduction of wet thrombus weight
Rattus norvegicus [6] = assay: Antithrombotic activity in Wistar rat assessed as reduction of wet thrombus weight at 1 umol/kg, po after 15 mins; summary of the method: as §2
[7] = Antiplatelet aggregatory activity in pig […] assessed as inhibition of arachidonic acid-induced platelet aggregation; conditions: Sus scrofa; summary of the method: as §1
Rattus norvegicus [8] = assay: Antithrombotic activity in Wistar rat assessed as reduction of wet thrombus weight at 5 umol/kg, po after 15 mins; summary of the method: as §2
Rattus norvegicus [9] = assay: Antithrombotic activity in Wistar rat assessed as reduction of wet thrombus weight at 5 umol/kg, iv after 15 mins
Summary of the method: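 Male Wistar rats, 250-300 g, given agent dissolved in NS (kept on ice) intravenously; Aspirin 15 μmol/kg as reference, NS as vehicle. Pentobarbital sodium 80.0 mg/kg i.p. Arteriovenous shunt from right carotid artery to left jugular vein via polyethylene tube containing a thread; blood flowed 15 min; wet thrombus weighed, n = 12, mean ± SD.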

In the case of `N=C(N)NCCC[C@H](NC(=O)[C@@H]1Cc2ccccc2CN1)C(=O)O` (H-[Tic]-Arg-OH), the IC50 [1] is reported as 124 nM, the Activity (Rattus norvegicus [2]) is reported as 29.11 mg and the IC50 [3] is reported as 1340 nM. For the same compound, the IC50 [4] was 496 nM, the Ratio (Rattus norvegicus [5]) was >30 and the Activity (Rattus norvegicus [6]) was 24.38 mg. For the same compound, the IC50 [7] was 361 nM, the Activity (Rattus norvegicus [8]) was 19.01 mg and the Activity (Rattus norvegicus [9]) was 18.73 mg.
